Measurements published in ChEMBL document CHEMBL1122490, “Aporphines. 48. Enantioselectivity of (R)-(-)- and (S)-(+)-N-n-propylnorapomorphine on dopamine receptors” (J Med Chem, 1983).

Key:
Rattus norvegicus [1] = organism: Rattus norvegicus; experiment: Stimulation of cAMP production in homogenates of corpus striatum from rat brain, at a concentration of 50 uM.; format: functional, organism-based
Summary of the method: (§1)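 Rat corpus striatum homogenates were incubated with excess ATP and theophylline to inhibit phosphodiesterase. cAMP formed per 2.5-min assay above the basal (no agonist) level was measured by protein-binding assay. Results are given as mean pmol ± SEM, and as percent of the blank control, with 5–12 replicates per concentration.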

Rattus norvegicus [2] = organism: Rattus norvegicus; experiment: Percent control of stimulation of cAMP production in rat striatal homogenate at 50 micro M concentration; format: functional; summary of the method: as §1
Rattus norvegicus [3] = experiment: Stereotypic behavior of male Sprague-Dawley rats, after a sc administration of 5 dose(mg/kg); format: functional
Summary of the method: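 Male Sprague-Dawley rats (175–200 g), group-housed with free food and water, 12-h light cycle. Drug freshly dissolved in ice-cold 1 mM citric acid/0.9% saline (1:4, v/v), given sc; vehicle injected as placebo. Stereotypy rated 0–3 by experienced observer from 30-s observations every 10 min over 60 min (maximum 18). Four to six rats per dose; means ± SEM.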

Structure (SMILES) | cAMP production (Rattus norvegicus [1]) [N] | Control (Rattus norvegicus [2]) [%] | Stereotypy score (Rattus norvegicus [3])
NCCc1ccc(O)c(O)c1 | 5.39 | 217 | 
CCCN1CCc2cccc3c2[C@@H]1Cc1ccc(O)c(O)c1-3.CCCN1CCc2cccc3c2[C@H]1Cc1ccc(O)c(O)c1-3 (racemic; (+)) |  |  | 17.2
CCCN1CCc2cccc3c2[C@@H]1Cc1ccc(O)c(O)c1-3.CCCN1CCc2cccc3c2[C@H]1Cc1ccc(O)c(O)c1-3 (racemic; (-)) |  |  | 18
CCCN1CCc2cccc3c2[C@@H]1Cc1ccc(O)c(O)c1-3.CN1CCc2cccc3c2[C@H]1Cc1ccc(O)c(O)c1-3 (stereo in doubt; (+)) |  |  | 17.5
CCCN1CCc2cccc3c2[C@@H]1Cc1ccc(O)c(O)c1-3.CN1CCc2cccc3c2[C@H]1Cc1ccc(O)c(O)c1-3 (stereo in doubt; (-)) |  |  | 17.7
CN1CCc2cccc3c2[C@H]1Cc1ccc(O)c(O)c1-3 [APOMORPHINE] |  |  | 18
